{
  "source": "ChEMBL document CHEMBL1932940",
  "about": "“Xanthohumol induces apoptosis in human malignant glioblastoma cells by increasing reactive oxygen species and activating MAPK pathways” (J Nat Prod, 2011)",
  "key": {"[1]": {"system": "T98G", "test": "Induction of apoptosis in human T98G cells at 1 to 50 uM after 48 hrs by propidium iodide staining based flow cytometric analysis", "type": "functional, cell-based", "method_in_brief": "(§1)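 Cells treated 1−50 μM for 24 or 48 h, washed in PBS, resuspended in 0.1% sodium citrate, 0.1% Triton X-100, 50 μg/mL propidium iodide, 30 min at 4 °C in dark. Nuclei analyzed by flow cytometry, DNA on log scale, debris gated out; percent hypodiploid (sub-G1) nuclei reported. Three experiments in triplicate.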"}, "[2]": {"system": "U-87 MG", "test": "Induction of cell cycle arrest in human U87MG cells assessed as accumulation at S phase at 1 to 20 uM after 48 hrs by flow cytometric analysis", "type": "functional, cell-based", "conditions": "U-87MG ATCC", "method_in_brief": "(§2)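 2 × 10^5 cells per dish exposed 48 h (1−20 μM per legend); harvested, fixed in cold 70% ethanol at −20 °C, stained with propidium iodide plus RNase A (100 U/mL) 30 min at room temperature; percentage in G1, S, G2/M by flow cytometry. Three experiments in triplicate.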"}, "[3]": {"system": "U-87MG ATCC", "test": "Anticancer activity against human U87MG cells assessed as decrease in cell viability at 50 uM after 48 hrs by MTT assay", "type": "functional, cell-based", "method_in_brief": "(§3)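 Cells (T98G, U87-MG, NHA; 3 × 10^4 per well) plated, next day exposed to serial dilutions (1−50 μM) for 48 h at 37 °C, 5% CO2. MTT (5 mg/mL) added for 3 h; crystals solubilized in 50% DMF/20% SDS pH 4.5; OD at 620 nm. Viability = % of DMSO (0.1% final) controls. Means ± SEM, three experiments in triplicate.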"}, "[4]": {"system": "T98G", "test": "Induction of cell cycle arrest in human T98G cells assessed as accumulation at G0/G1 phase at 1 to 20 uM after 48 hrs by flow cytometric analysis", "type": "functional, cell-based", "method_in_brief": "as §2"}, "[5]": {"system": "U-87 MG", "test": "Induction of cell cycle arrest in human U87MG cells assessed as accumulation at G2/M phase at 1 to 20 uM after 48 hrs by flow cytometric analysis", "type": "functional, cell-based", "conditions": "U-87MG ATCC", "method_in_brief": "as §2"}, "[6]": {"test": "Cytotoxicity against normal human astrocytes assessed as decrease in cell viability after 48 hrs by MTT assay", "type": "cell-based", "conditions": "astrocyte", "method_in_brief": "as §3"}, "[7]": {"system": "T98G", "test": "Induction of cell cycle arrest in human T98G cells assessed as accumulation at S phase at 1 to 20 uM after 48 hrs by flow cytometric analysis", "type": "functional, cell-based", "method_in_brief": "as §2"}, "[8]": {"system": "U-87 MG", "test": "Induction of apoptosis in human U87MG cells at 1 to 50 uM after 48 hrs by propidium iodide staining based flow cytometric analysis", "type": "functional, cell-based", "conditions": "U-87MG ATCC", "method_in_brief": "as §1"}, "[9]": {"system": "T98G", "test": "Induction of cell cycle arrest in human T98G cells assessed as accumulation at G2/M phase at 1 to 20 uM after 48 hrs by flow cytometric analysis", "type": "functional, cell-based", "method_in_brief": "as §2"}, "[10]": {"system": "U-87 MG", "test": "Induction of cell cycle arrest in human U87MG cells assessed as accumulation at G0/G1 phase at 1 to 20 uM after 48 hrs by flow cytometric analysis", "type": "functional, cell-based", "conditions": "U-87MG ATCC", "method_in_brief": "as §2"}, "[11]": {"system": "T98G", "test": "Anticancer activity against human T98G cells assessed as decrease in cell viability at 50 uM after 48 hrs by MTT assay", "type": "functional", "method_in_brief": "as §3"}},
  "note": "The source made the active and inactive calls. The calls are words filed in the database; no cut-off is given here.",
  "data": [
    {"smiles": "CC(C)=CCC1C(=O)C(C(=O)CC(C)C)=C(O)C(O)(CC=C(C)C)C1=O", "note": "(stereo unspecified) [HUMULONE]", "values": [
      {"measurement": "Activity", "setting": "[1]", "value": "inactive"},
      {"measurement": "Activity", "setting": "[2]", "value": "inactive"},
      {"measurement": "Activity", "setting": "[3]", "value": "inactive"},
      {"measurement": "Activity", "setting": "[4]", "value": "inactive"},
      {"measurement": "Activity", "setting": "[5]", "value": "inactive"},
      {"measurement": "Activity", "setting": "[6]", "value": "Non-toxic"},
      {"measurement": "Activity", "setting": "[7]", "value": "inactive"},
      {"measurement": "Activity", "setting": "[8]", "value": "inactive"},
      {"measurement": "Activity", "setting": "[9]", "value": "inactive"},
      {"measurement": "Activity", "setting": "[10]", "value": "inactive"},
      {"measurement": "Activity", "setting": "[11]", "value": "inactive"}
    ]}
  ]
}
